42 molecules from ChEMBL document CHEMBL4190318 (Eur J Med Chem, 2017) can be followed below.

The target of data set [1] is T1, N-acylethanolamine-hydrolyzing acid amidase (Rattus norvegicus, UniProt Q5KTC7).
T1 sequence (Q5KTC7 whole entry): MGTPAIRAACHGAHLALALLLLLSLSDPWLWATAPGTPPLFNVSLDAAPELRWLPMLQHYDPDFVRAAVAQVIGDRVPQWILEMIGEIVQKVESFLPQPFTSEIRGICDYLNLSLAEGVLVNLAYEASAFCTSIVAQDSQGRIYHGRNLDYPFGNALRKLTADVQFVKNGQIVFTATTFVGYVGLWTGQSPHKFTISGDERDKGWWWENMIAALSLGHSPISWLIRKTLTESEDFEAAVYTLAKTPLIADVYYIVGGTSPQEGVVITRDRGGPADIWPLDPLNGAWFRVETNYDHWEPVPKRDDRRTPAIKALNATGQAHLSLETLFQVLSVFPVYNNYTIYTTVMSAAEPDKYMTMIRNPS
Put plainly: Inhibition of rat NAAA expressed in HEK293 cells using heptadecenoylethanolamide as substrate after 30 mins by HPLC-MS/MS analysis. The method, boiled down:
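Rat NAAA activity measured against heptadecenoylethanolamide (C17:1 FAE) substrate, with hydrolysis products quantified by LC-MS. IC50 derived by nonlinear regression of concentration-response curves. Runs done in triplicate (n = 3); mean ± SD of three independent experiments.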

Data set [2] deals with T2, Acid ceramidase (Rattus norvegicus) (UniProt Q6P7S1).
T2 sequence (whole entry): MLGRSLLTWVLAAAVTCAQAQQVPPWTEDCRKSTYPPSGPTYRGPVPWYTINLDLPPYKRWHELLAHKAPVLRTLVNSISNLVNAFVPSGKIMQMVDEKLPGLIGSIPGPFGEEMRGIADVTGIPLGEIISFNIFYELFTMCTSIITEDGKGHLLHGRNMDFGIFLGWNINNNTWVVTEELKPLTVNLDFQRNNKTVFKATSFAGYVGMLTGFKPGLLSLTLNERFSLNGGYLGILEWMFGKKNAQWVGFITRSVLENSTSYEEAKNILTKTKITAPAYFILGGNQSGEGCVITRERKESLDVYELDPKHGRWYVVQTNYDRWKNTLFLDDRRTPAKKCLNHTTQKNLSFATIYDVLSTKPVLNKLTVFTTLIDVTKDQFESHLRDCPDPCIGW
Nature of the data set: Inhibition of rat acid ceramidase expressed in HEK293 cells assessed as remaining activity at 20 uM using N-lauroylceramide as substrate after 30 mins by LC-MS analysis (reference value: 100 +/- 21.4 %). Format: cell-based.

Data set [3] concerns the target N-acylethanolamine acid amidase (Rattus norvegicus). Put plainly: Inhibition of rat N-acylethanolamine acid amidase expressed in HEK293 cells using heptadecenoylethanolamide as substrate after 30 mins by LC-MS analysis.
Data set [4] addresses T3, N-acylethanolamine-hydrolyzing acid amidase (Rattus norvegicus) (UniProt Q5KTC7).
T3 sequence (whole entry): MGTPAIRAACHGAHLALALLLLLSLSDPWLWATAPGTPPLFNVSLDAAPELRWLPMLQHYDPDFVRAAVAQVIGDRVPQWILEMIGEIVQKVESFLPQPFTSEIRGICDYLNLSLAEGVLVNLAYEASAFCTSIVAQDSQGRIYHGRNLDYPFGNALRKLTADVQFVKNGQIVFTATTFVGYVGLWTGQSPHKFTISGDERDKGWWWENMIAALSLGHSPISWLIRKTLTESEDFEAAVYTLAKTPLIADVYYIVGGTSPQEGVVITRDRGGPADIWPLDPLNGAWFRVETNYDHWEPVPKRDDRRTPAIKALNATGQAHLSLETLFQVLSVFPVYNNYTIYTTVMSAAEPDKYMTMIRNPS
Nature of the data set: Inhibition of rat NAAA expressed in HEK293 cells at 50 to 250 nM using heptadecenoylethanolamide as substrate after 30 mins in presence of covalent beta-lactone NAAA inhibitor ARN077 by Yonetani-Theorell plot analysis.

For data set [5], the target named is T3, N-acylethanolamine-hydrolyzing acid amidase (Rattus norvegicus). Nature of the data set: Inhibition of rat NAAA expressed in HEK293 cells at 50 to 250 nM using heptadecenoylethanolamide as substrate after 30 mins in presence of non-covalent competitive NAAA inhibitor E8 by Yonetani-Theorell plot analysis. It counts as cell-based.
Data set [6] shares this target. Put plainly: Reversible inhibition of rat NAAA expressed in HEK293 cells at 10 fold IC50 preincubated for 10 mins followed by 100 fold dilution using heptadecenoylethanolamide as substrate by HPLC-MS/MS analysis. It counts as cell-based.
Compound in data set [7]: O=C(CCCCCc1ccc(Cl)cc1)N1CCOC1=O
Nature of the data set: (§1) Inhibition of rat NAAA expressed in HEK293 cells assessed as enzyme Vmax per mg protein in presence of varying concentration of heptadecenoylethanolamide substrate after 30 mins by Michaelis-Menten plot analysis (reference value: 9383 +/- 937 nmol/min). Format: cell-based.

Compound in data set [8]: O=C(CCCCCc1cccc(Cl)c1)N1CCOC1=O
The description is as §1. It counts as cell-based.

Compound in data set [9]: O=C(CCCCCc1ccc(Cl)cc1)N1CCOC1=O
Nature of the data set: (§2) Inhibition of rat NAAA expressed in HEK293 cells assessed as Km for substrate in presence of varying concentration of heptadecenoylethanolamide substrate after 30 mins by Michaelis-Menten plot analysis (reference value: 1395 +/- 260 microM). Format: cell-based.

Compound in data set [10]: O=C(CCCCCc1cccc(Cl)c1)N1CCOC1=O
The description is as §2. Format: cell-based.

Activity calls are given as the source filed them. No cut-off for these calls is given here. Some results are limits rather than exact numbers.

As a reminder, the IC50 is the midpoint of a concentration-inhibition curve. High values mean weaker potency, low ones greater potency. With `O=C(CCCCCc1ccccc1Cl)N1CCOC1=O`, the half-maximal inhibitory concentration (IC50) in data set [1] was > 20 µM.

With `COc1ccc(CCCCCC(=O)N2CCOC2=O)cc1`, the 50% inhibitory concentration (IC50) in data set [1] was > 20 µM.

Take `O=C(CCCCCc1cccc(CO)c1)N1CCOC1=O`: in data set [1], the IC50 was > 20 µM.

The molecule `O=C(CCCCCc1cccc(O)c1)N1CCOC1=O` returned an IC50 in data set [1] of 8.64 µM.

Regarding `O=C(CCCCCc1ccc(O)c(Cl)c1)N1CCOC1=O`, the IC50 in [1] was > 20 µM.

As to `NC(=O)c1ccc(CCCCCC(=O)N2CCOC2=O)cc1`, the IC50 in data set [1] was > 20 µM.

`O=C1OCCN1C(=O)c1ccc(OC2CCC(O)CC2)cc1` (stereo unspecified): the IC50 in data set [1] came to 0.21 µM.

On to `CCCCCCOc1ccc(C(=O)N2CCOC2=O)cc1`, for which the midpoint of inhibition in data set [1], the IC50, lay at 0.64 µM. Compared with the last molecule, the IC50 is about 3-fold higher.

Consider `O=C1OCCN1C(=O)c1ccc(OC2CCCCC2)cc1`, for which the half-inhibitory concentration (IC50) in [1] and in data set [3] was 0.092 µM each time. Besides, the Activity in data set [2] is 81.7%.

Consider `O=C(CCCCCc1ccc(Br)cc1)N1CCOC1=O`, for which half-maximal inhibition in data set [1] (IC50) was put at 8.51 µM.

`O=C(CCCCCc1cccc(Br)c1)N1CCOC1=O` came in with an IC50 in data set [1] of 0.43 µM.

Turning to `Cc1ccc(CCCCCC(=O)N2CCOC2=O)cc1C`, the IC50 in data set [1] is > 20 µM.

For `O=C(CCCCCc1cccc(Cl)c1)N1CCOC1=O`, the Activity in data set [2] amounted to 85.3%. Also, the inhibition entry in data set [4], in data set [5] and in [6] was “Active” each time.

On to `O=C(CCCCCc1ccc(Cl)cc1)N1CCOC1=O`, for which 4.6 µM corresponded to half-maximal inhibition in data set [1] (IC50).

As for `Cc1cccc(Oc2ccc(C(=O)N3CCOC3=O)cc2)c1`, in data set [1], half-maximal inhibition (IC50) was put at 5.21 µM.

For `O=C(CCCCCc1ccc(CO)cc1)N1CCOC1=O`, in data set [1], the IC50 is 0.19 µM.

In [1], `Nc1ccc(CCCCCC(=O)N2CCOC2=O)cc1` yielded a concentration for half-maximal inhibition (IC50) of 15.7 µM.

Consider `Nc1cccc(CCCCCC(=O)N2CCOC2=O)c1`, for which the IC50 in data set [1] was > 20 µM.

`O=C(CCCCCc1ccccc1)N1CCOC1=O`: the Activity in data set [2] came to 90.6%. The molecule further returned a half-maximal inhibitory concentration (IC50) in data set [3] of 0.27 µM.

Regarding `O=C(CCCCCc1ccccc1O)N1CCOC1=O`, in [1], the IC50 is > 20 µM.

Turning to `CCC(CC)Oc1ccc(C(=O)N2CCOC2=O)cc1`, in data set [1], the IC50 was determined as 0.48 µM. In other words, the sub-micromolar range.

Turning to `O=C(O)c1cccc(CCCCCC(=O)N2CCOC2=O)c1`, in [1], the IC50 is > 20 µM.

On to `O=C(CCCCCc1ccc(O)cc1)N1CCOC1=O`, for which, in data set [2], the Activity is 95.1%.

Consider `O=C(CCCCCc1ccc(I)cc1)N1CCOC1=O`, for which, in [1], the half-maximal inhibitory concentration (IC50) was > 20 µM.

`O=C1OCCN1C(=O)c1ccc(Oc2cccc(Cl)c2)cc1` displayed a concentration for half-maximal inhibition (IC50) in data set [1] of 7.74 µM.

Consider `O=C(CCCCCc1cccc(I)c1)N1CCOC1=O`, for which the IC50 in data set [1] stood at 3.12 µM.

`O=C(O)c1ccc(CCCCCC(=O)N2CCOC2=O)cc1`: the IC50 in data set [1] is > 20 µM.

In data set [1], `COc1cccc(CCCCCC(=O)N2CCOC2=O)c1` showed an IC50 of 16.3 µM. In other words, the double-digit micromolar range.

In the case of `O=C(CCCCCc1ccc(O)c(F)c1)N1CCOC1=O`, 0.16 µM corresponded to half-maximal inhibition in data set [1] (IC50).

Consider `NC(=O)c1cccc(CCCCCC(=O)N2CCOC2=O)c1`, for which the IC50 in data set [1] is > 20 µM.

`O=C(CCCCCc1ccc(F)c(Cl)c1)N1CCOC1=O`: in data set [1], half-maximal inhibition (IC50) was put at 0.026 µM. This counts as double-digit nanomolar.

Turning to `CSc1ccc(CCCCCC(=O)N2CCOC2=O)cc1`, the IC50 in data set [1] is > 20 µM.

The molecule `O=C1OCCN1C(=O)c1ccc(OC2CCOCC2)cc1` gave an IC50 in data set [1] of 0.33 µM.

As for `O=C1OCCN1C(=O)c1ccc(OC2CCCC2)cc1`, the half-inhibitory concentration (IC50) in data set [1] came out at 0.12 µM. Compared with the last molecule, the IC50 is about 2.8-fold lower.

For `Cc1ccccc1CCCCCC(=O)N1CCOC1=O`, the IC50 in data set [1] is > 20 µM.

Turning to `Cc1ccc(Oc2ccc(C(=O)N3CCOC3=O)cc2)cc1`, half-maximal inhibition in [1] (IC50) was put at 6.4 µM.

The molecule `O=C(CCCCCc1cccc(C(F)(F)F)c1)N1CCOC1=O` gave a 50% inhibitory concentration (IC50) in [1] of 0.058 µM. This IC50 is about 110-fold lower than that of the molecule before.

Turning to `CCCCOc1ccc(C(=O)N2CCOC2=O)cc1`, the IC50 in data set [1] was 1.34 µM. Compared with the last molecule, the IC50 is about 23-fold higher.

On to `O=C1OCCN1C(=O)c1ccc(Oc2ccc(O)cc2)cc1`, for which the IC50 in [1] was > 20 µM.

`CSc1cccc(CCCCCC(=O)N2CCOC2=O)c1`: in data set [1], the midpoint of inhibition, the IC50, lay at 12.8 µM.

As for `O=C(CCCCCc1ccc(C(F)(F)F)cc1)N1CCOC1=O`, in data set [1], the IC50 came out at 1.04 µM.

B1: N-acylethanolamine-hydrolyzing acid amidase (Rattus norvegicus), Q5KTC7 (protein)
chain: MGTPAIRAACHGAHLALALLLLLSLSDPWLWATAPGTPPLFNVSLDAAPELRWLPMLQHYDPDFVRAAVAQVIGDRVPQWILEMIGEIVQKVESFLPQPFTSEIRGICDYLNLSLAEGVLVNLAYEASAFCTSIVAQDSQGRIYHGRNLDYPFGNALRKLTADVQFVKNGQIVFTATTFVGYVGLWTGQSPHKFTISGDERDKGWWWENMIAALSLGHSPISWLIRKTLTESEDFEAAVYTLAKTPLIADVYYIVGGTSPQEGVVITRDRGGPADIWPLDPLNGAWFRVETNYDHWEPVPKRDDRRTPAIKALNATGQAHLSLETLFQVLSVFPVYNNYTIYTTVMSAAEPDKYMTMIRNPS
What is called Vmax is the rate approached at saturating substrate. By Km is commonly meant the concentration of substrate that gives half-maximal velocity. For the molecule B1, the maximal velocity (Vmax) in data set [7] was 9900 nmol/min/mg; in data set [8], 2790 nmol/min/mg. The Km amounted to 1670 µM in [9] and 1280 µM in data set [10].
